Source: ChEMBL document CHEMBL4118024, “Tannins and Tannin-Related Derivatives Enhance the (Pseudo-)Halogenating Activity of Lactoperoxidase” (J Nat Prod, 2017)

Tests used:
Settings in all cases: Bos taurus; call rule not given here
[1] = test system: Oc1cc(O)c2c(c1)O[C@H](c1ccc(O)c(O)c1)[C@H](O)[C@H]2c1c(O)cc(O)c2c1O[C@H](c1ccc(O)c(O)c1)[C@H](O)[C@H]2c1c(O)cc(O)c2c1O[C@H](c1ccc(O)c(O)c1)[C@H](O)C2; assay: (§1) Induction of H2O2-inactivated bovine milk lactoperoxidase pseudo-halogenating activity assessed as increase in hypothiocyanate formation by measuring ratio of Kcat to Km for substrate using thiocyanate as substrate by Lineweaver-Burk plot
Summary of the method: (§2)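 Bovine milk LPO, lyophilized (about 80% purity), 5 nM final, in PBS (10 mM, pH 7.4) at 37 °C with 2 mM SCN−, 50 μM TNB and 80 μM H2O2. Compounds from 5 or 10 mM DMSO stocks, final 0.01–500 μM. −OSCN formation followed at 412 nm as TNB conversion to DTNB in a plate reader. KM, Vmax, kcat and specificity constant from Lineweaver–Burk plots. Mean ± SD, n = 3.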

[2] = test system: Oc1cc(O)c2c(c1)O[C@H](c1ccc(O)c(O)c1)[C@H](O)[C@H]2c1c(O)cc(O)c2c1O[C@H](c1ccc(O)c(O)c1)[C@H](O)C2; assay: as §1; summary of the method: as §2
[3] = test system: Oc1cc(O)c2c(c1)O[C@@]1(c3ccc(O)c(O)c3)Oc3cc(O)c4c(c3[C@@H]2[C@H]1O)O[C@H](c1ccc(O)c(O)c1)[C@H](O)C4; assay: as §1; summary of the method: as §2
[4] = test system: O=C(O[C@@H]1Cc2c(O)cc(O)cc2O[C@@H]1c1cc(O)c(O)c(O)c1)c1cc(O)c(O)c(O)c1; assay: as §1; summary of the method: as §2
[5] = test system: O=C(OC[C@H]1O[C@@H](OC(=O)c2cc(O)c(O)c(O)c2)[C@H](O)[C@@H](OC(=O)c2cc(O)c(O)c(O)c2)[C@@H]1O)c1cc(O)c(O)c(O)c1; assay: as §1; summary of the method: as §2
[6] = test system: COC(=O)c1cc(O)c(O)c(O)c1; assay: as §1; summary of the method: as §2
[7] = test system: Oc1cc(O)c2c(c1)O[C@H](c1cc(O)c(O)c(O)c1)[C@H](O)C2; assay: as §1; summary of the method: as §2
[8] = test system: O=c1oc2c(O)c(O)cc3c(=O)oc4c(O)c(O)cc1c4c23; assay: as §1; summary of the method: as §2
[9] = test system: Oc1cc(O)c2c(c1)O[C@H](c1ccc(O)c(O)c1)[C@H](O)C2; assay: as §1; summary of the method: as §2
[10] = test system: O=C(O)c1cc(O)c(O)c(O)c1; assay: as §1; summary of the method: as §2
[11] = test system: O=C1O[C@@H]2[C@@H](OC(=O)c3cc(O)c(O)c(O)c3-c3c1cc(O)c(O)c3O)[C@H](O)O[C@@H]1COC(=O)c3cc(O)c(O)c(O)c3-c3c(O)c(O)c4oc(=O)c5c(c(O)c(O)c6oc(=O)c3c4c65)-c3c(cc(O)c(O)c3O)C(=O)O[C@@H]21; assay: as §1; summary of the method: as §2
[12] = test system: O=C(/C=C/c1ccc(O)c(O)c1)O[C@@H]1C[C@](O)(C(=O)O)C[C@@H](O)[C@H]1O; assay: as §1; summary of the method: as §2
[13] = test system: Oc1cc(O)c2c(c1)O[C@H](c1ccc(O)c(O)c1)[C@H](O)[C@H]2c1c(O)cc(O)c2c1O[C@H](c1ccc(O)c(O)c1)[C@H](O)[C@H]2c1c(O)cc(O)c2c1O[C@H](c1ccc(O)c(O)c1)[C@H](O)C2; assay: (§3) Induction of H2O2-inactivated bovine milk lactoperoxidase pseudo-halogenating activity assessed as increase in hypothiocyanate formation by measuring substrate Kcat using thiocyanate as substrate by Lineweaver-Burk plot; summary of the method: as §2
[14] = test system: Oc1cc(O)c2c(c1)O[C@H](c1ccc(O)c(O)c1)[C@H](O)[C@H]2c1c(O)cc(O)c2c1O[C@H](c1ccc(O)c(O)c1)[C@H](O)C2; assay: as §3; summary of the method: as §2
[15] = test system: Oc1cc(O)c2c(c1)O[C@@]1(c3ccc(O)c(O)c3)Oc3cc(O)c4c(c3[C@@H]2[C@H]1O)O[C@H](c1ccc(O)c(O)c1)[C@H](O)C4; assay: as §3; summary of the method: as §2
[16] = test system: O=C(OC[C@H]1O[C@@H](OC(=O)c2cc(O)c(O)c(O)c2)[C@H](OC(=O)c2cc(O)c(O)c(O)c2)[C@@H](OC(=O)c2cc(O)c(O)c(O)c2)[C@@H]1OC(=O)c1cc(O)c(O)c(O)c1)c1cc(O)c(O)c(O)c1; assay: as §3; summary of the method: as §2
[17] = test system: O=C(O[C@@H]1Cc2c(O)cc(O)cc2O[C@@H]1c1cc(O)c(O)c(O)c1)c1cc(O)c(O)c(O)c1; assay: as §3; summary of the method: as §2
[18] = test system: O=C(OC[C@H]1O[C@@H](OC(=O)c2cc(O)c(O)c(O)c2)[C@H](O)[C@@H](OC(=O)c2cc(O)c(O)c(O)c2)[C@@H]1O)c1cc(O)c(O)c(O)c1; assay: as §3; summary of the method: as §2
[19] = test system: COC(=O)c1cc(O)c(O)c(O)c1; assay: as §3; summary of the method: as §2
[20] = test system: Oc1cc(O)c2c(c1)O[C@H](c1cc(O)c(O)c(O)c1)[C@H](O)C2; assay: as §3; summary of the method: as §2
[21] = test system: O=c1oc2c(O)c(O)cc3c(=O)oc4c(O)c(O)cc1c4c23; assay: as §3; summary of the method: as §2
[22] = test system: Oc1cc(O)c2c(c1)O[C@H](c1ccc(O)c(O)c1)[C@H](O)C2; assay: as §3; summary of the method: as §2
[23] = test system: O=C(O)c1cc(O)c(O)c(O)c1; assay: as §3; summary of the method: as §2
[24] = test system: O=C1O[C@@H]2[C@@H](OC(=O)c3cc(O)c(O)c(O)c3-c3c1cc(O)c(O)c3O)[C@H](O)O[C@@H]1COC(=O)c3cc(O)c(O)c(O)c3-c3c(O)c(O)c4oc(=O)c5c(c(O)c(O)c6oc(=O)c3c4c65)-c3c(cc(O)c(O)c3O)C(=O)O[C@@H]21; assay: as §3; summary of the method: as §2
[25] = test system: O=C(/C=C/c1ccc(O)c(O)c1)O[C@@H]1C[C@](O)(C(=O)O)C[C@@H](O)[C@H]1O; assay: as §3; summary of the method: as §2
[26] = test system: Oc1cc(O)c2c(c1)O[C@H](c1ccc(O)c(O)c1)[C@H](O)[C@H]2c1c(O)cc(O)c2c1O[C@H](c1ccc(O)c(O)c1)[C@H](O)[C@H]2c1c(O)cc(O)c2c1O[C@H](c1ccc(O)c(O)c1)[C@H](O)C2; assay: (§4) Induction of H2O2-inactivated bovine milk lactoperoxidase pseudo-halogenating activity assessed as increase in hypothiocyanate formation by measuring substrate Km using thiocyanate as substrate by Lineweaver-Burk plot; summary of the method: as §2
[27] = test system: Oc1cc(O)c2c(c1)O[C@H](c1ccc(O)c(O)c1)[C@H](O)[C@H]2c1c(O)cc(O)c2c1O[C@H](c1ccc(O)c(O)c1)[C@H](O)C2; assay: as §4; summary of the method: as §2
[28] = test system: Oc1cc(O)c2c(c1)O[C@@]1(c3ccc(O)c(O)c3)Oc3cc(O)c4c(c3[C@@H]2[C@H]1O)O[C@H](c1ccc(O)c(O)c1)[C@H](O)C4; assay: as §4; summary of the method: as §2
[29] = test system: O=C(OC[C@H]1O[C@@H](OC(=O)c2cc(O)c(O)c(O)c2)[C@H](OC(=O)c2cc(O)c(O)c(O)c2)[C@@H](OC(=O)c2cc(O)c(O)c(O)c2)[C@@H]1OC(=O)c1cc(O)c(O)c(O)c1)c1cc(O)c(O)c(O)c1; assay: as §4; summary of the method: as §2
[30] = test system: O=C(O[C@@H]1Cc2c(O)cc(O)cc2O[C@@H]1c1cc(O)c(O)c(O)c1)c1cc(O)c(O)c(O)c1; assay: as §4; summary of the method: as §2
[31] = test system: O=C(OC[C@H]1O[C@@H](OC(=O)c2cc(O)c(O)c(O)c2)[C@H](O)[C@@H](OC(=O)c2cc(O)c(O)c(O)c2)[C@@H]1O)c1cc(O)c(O)c(O)c1; assay: as §4; summary of the method: as §2
[32] = test system: COC(=O)c1cc(O)c(O)c(O)c1; assay: as §4; summary of the method: as §2
[33] = test system: Oc1cc(O)c2c(c1)O[C@H](c1cc(O)c(O)c(O)c1)[C@H](O)C2; assay: as §4; summary of the method: as §2
[34] = test system: O=c1oc2c(O)c(O)cc3c(=O)oc4c(O)c(O)cc1c4c23; assay: as §4; summary of the method: as §2
[35] = test system: Oc1cc(O)c2c(c1)O[C@H](c1ccc(O)c(O)c1)[C@H](O)C2; assay: as §4; summary of the method: as §2
[36] = test system: O=C(O)c1cc(O)c(O)c(O)c1; assay: as §4; summary of the method: as §2
[37] = test system: O=C1O[C@@H]2[C@@H](OC(=O)c3cc(O)c(O)c(O)c3-c3c1cc(O)c(O)c3O)[C@H](O)O[C@@H]1COC(=O)c3cc(O)c(O)c(O)c3-c3c(O)c(O)c4oc(=O)c5c(c(O)c(O)c6oc(=O)c3c4c65)-c3c(cc(O)c(O)c3O)C(=O)O[C@@H]21; assay: as §4; summary of the method: as §2
[38] = test system: O=C(/C=C/c1ccc(O)c(O)c1)O[C@@H]1C[C@](O)(C(=O)O)C[C@@H](O)[C@H]1O; assay: as §4; summary of the method: as §2

Lactoperoxidase (Bos taurus) (from UniProt P80025)
kcat/Km [1]: 0.8 µM⁻¹ s⁻¹
kcat/Km [2]: 12.1 µM⁻¹ s⁻¹
kcat/Km [3]: 4.74 µM⁻¹ s⁻¹
kcat/Km [4]: 43.8 µM⁻¹ s⁻¹
kcat/Km [5]: 50.3 µM⁻¹ s⁻¹
kcat/Km [6]: 64.7 µM⁻¹ s⁻¹
kcat/Km [7]: 53.7 µM⁻¹ s⁻¹
kcat/Km [8]: 98.3 µM⁻¹ s⁻¹
kcat/Km [9]: 68.4 µM⁻¹ s⁻¹
kcat/Km [10]: 0.2 µM⁻¹ s⁻¹
kcat/Km [11]: 1.1 µM⁻¹ s⁻¹
kcat/Km [12]: 48.1 µM⁻¹ s⁻¹
kcat [13]: 6.43 s⁻¹
kcat [14]: 4.53 s⁻¹
kcat [15]: 60 s⁻¹
kcat [16]: Not Active
kcat [17]: 13.9 s⁻¹
kcat [18]: 63.7 s⁻¹
kcat [19]: 80.3 s⁻¹
kcat [20]: 13.9 to 43.6 s⁻¹
kcat [21]: 29.3 s⁻¹
kcat [22]: 41.4 s⁻¹
kcat [23]: 30.9 s⁻¹
kcat [24]: 11.8 s⁻¹
kcat [25]: 60.6 s⁻¹
Km [26]: 8.41 µM
Km [27]: 0.37 µM
Km [28]: 12.7 µM
Km [29]: Not Active
Km [30]: 0.32 µM
Km [31]: 1.37 µM
Km [32]: 1.24 µM
Km [33]: 0.32 to 0.81 µM
Km [34]: 0.3 µM
Km [35]: 0.61 µM
Km [36]: 177 µM
Km [37]: 10.6 µM
Km [38]: 1.26 µM
